Screens: PubChem BioAssay, Broad Institute
An excerpt weighted towards active compounds, which were near 1.5% of everything screened.
S100A4 inh HTS: S100A4-myosin IIA interaction inhibition. P26447. S100A4/TAMRA-MyoIIA peptide fluorescence polarization. inhibition, % at 10.7 µM. 360,000 compounds, 0.14% hits;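 active = mean inhibition of at least 70% across replicates, with every replicate also reaching that level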
Target sequence (P26447 whole entry, looked up): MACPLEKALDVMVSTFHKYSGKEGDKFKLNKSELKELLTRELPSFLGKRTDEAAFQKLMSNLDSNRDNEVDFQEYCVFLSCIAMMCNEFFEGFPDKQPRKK
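Test system – S100A4 monomer (human) · Compound – single-point compound testing · Schedule – 5 min incubation before reading · Probe or stimulus – TAMRA-labelled myosin IIA heavy-chain peptide probe, 5 nM · Benchmarks – neutral control DMSO, positive control TFP · Medium – Calcium-containing HEPES buffer, pH 7.2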
MLL AF4-AF9 inh: blocks AF4 peptide binding to human AF9 | inhibition, % at 10 µM | P42568 | AID 651704 | 350,000 compounds, 0.47% hits | AlphaScreen, biotin-AF4 peptide binding to FLAG-AF9;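 active = every replicate reaching a set inhibition limit, whatever the replicate mean, cut at about 25% in these data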;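 also: 0% = plate neutral control median and 100% = total signal loss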
RAD54 inh: blocks human RAD54 Holliday junction branch migration. Q92698. AID 602329. 360,000 compounds, 0.14% hits. FAM/BHQ fluorescence. inhibition, % at 10.4 µM;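 active = mean normalized replicate activity at least 40 and at least half of replicates scoring 40 or more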;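 also: 0% = median of neutral control wells and 100% = median of positive control wells; inhibitors cause a drop in the FAM fluorescence signal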
RAD52 inh: RAD52 (human) annealing inhibition; inhibition, % at 18.7 µM; AID 651710; P43351; 360,000 compounds, 0.46% hits; recombinant RAD52 DNA annealing, FRET fluorescence;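 active = every replicate showing at least 50% inhibition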
dFosB activator: mouse delta FosB homodimer activation; P13346; 340,000 compounds, 0.99% hits; activation, % at 25 µM; AID 493131; purified delta FosB, TAMRA-CDK5 oligo fluorescence polarization; percent of positive-control signal above neutral wells;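 active = mean activation above about 17%, with every replicate also reaching it, limit read from the data, passing the limit was not always enough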
Target sequence (P13346 whole entry, looked up): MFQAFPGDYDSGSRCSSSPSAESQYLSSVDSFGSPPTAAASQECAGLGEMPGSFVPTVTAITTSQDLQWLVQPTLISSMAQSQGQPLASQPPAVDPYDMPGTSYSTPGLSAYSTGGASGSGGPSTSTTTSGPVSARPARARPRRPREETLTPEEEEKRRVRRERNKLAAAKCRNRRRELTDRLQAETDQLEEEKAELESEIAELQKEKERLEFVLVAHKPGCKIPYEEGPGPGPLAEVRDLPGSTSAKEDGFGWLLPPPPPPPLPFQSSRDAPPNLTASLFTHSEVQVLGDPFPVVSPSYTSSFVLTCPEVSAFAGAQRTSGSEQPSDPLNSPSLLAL
An asterisk follows results filed as active; x = no result shown.

SMILES	S100A4 inh HTS	MLL AF4-AF9 inh	RAD54 inh	RAD52 inh	dFosB activator
COc1ccc(CC(=O)Nc2cccc(-c3ccc4nnc(C)n4n3)c2)cc1OC	-1.7	4.5	x	12.5	72.7*
COc1cc(OC)c2ccc(=O)oc2c1C(CCN1CCN(c2ccccc2)CC1)c1ccc(N(C)C)cc1 (stereo unspecified)	14.0	26.1*	-10.1	-25.9	-1.1
C[C@@H]1CN([C@H](C)CO)C(=O)c2cccc(NC(=O)C3CC3)c2O[C@H]1CN(C)Cc1ccncc1	7.9	-7.0	3.5	12.8	x
C/C=C/c1ccc([C@H]2[C@@H](CO)N(C(=O)CC)[C@H]2CN(C)C(=O)NC(C)C)cc1	-6.1	-0.6	x	-11.4	x
C=CC(=O)Nc1cccc(N(C)c2ccnc(Nc3ccc(N4CCN(C)CC4)cc3)n2)c1	x	x	81.5*	x	45.8*
COc1cccc(-c2ccc3c(c2)[C@@H]2[C@@H](CCN2C(=O)c2ccccc2F)[C@@H](CO)N3C)c1	-10.8	2.5	13.0	69.4*	x
CC=Cc1ccc2n(c1=O)C[C@H]1[C@H](CO)[C@@H](C(=O)NCCC)N(CC3CCCC3)[C@@H]21 (mixture of isomers)	4.2	3.8	-1.9	99.1*	x
COc1cc(O)c(C(CCN2CCCC2)c2ccc(N(C)C)cc2)c(OC)c1 (stereo unspecified)	18.7	39.0*	-2.8	-4.2	-12.4
C[C@H]1CCCCO[C@H](CN(C)Cc2ccc(C(F)(F)F)cc2)[C@@H](C)CN([C@@H](C)CO)C(=O)c2cc(NC(=O)Nc3ccc4c(c3)OCO4)ccc2O1	153.3*	2.4	-16.9	6.8	x
CCCNC(=O)C[C@H]1C[C@H]2c3cc(NC(=O)NC4CCCC4)ccc3O[C@H]2[C@H](CO)O1	-9.1	2.1	1.0	-11.6	x
COc1ccc(/C=N/n2c(=O)[nH]c3c([nH]c4ccc(Cl)cc43)c2=O)cc1CN1CCCCC1	0.2	-4.3	-3.5	-1.6	-2.0
COc1ccc(C(=O)Cn2cnc3ccccc3c2=O)cc1OC	-24.9	-2.6	-2.3	-22.6	-11.3
NC1=NC(c2ccc(F)cc2)n2c(nc3ccccc32)N1 (stereo unspecified)	x	x	6.9	x	1.9
N#C[C@@H]1[C@H](c2ccccc2C2=CCCC2)[C@H](CO)N1C(=O)C1CCCC1	3.0	0.4	x	2.3	x
C[C@@H]1CCCCO[C@H](CN(C)S(=O)(=O)c2ccc(F)cc2)[C@@H](C)CN([C@@H](C)CO)C(=O)c2cc(NC(=O)Nc3ccc(F)cc3)ccc2O1	x	x	-4.8	x	x
Cc1ccc(S(=O)(=O)N(C)C[C@@H]2Oc3c(NC(=O)C4CCCCC4)cccc3C(=O)N([C@H](C)CO)C[C@@H]2C)cc1	108.7*	-3.8	4.5	-7.4	x
Cc1ccc(S(=O)(=O)N(C)C[C@H]2OCCCC[C@@H](C)Oc3ccc(NC(=O)CCCN(C)C)cc3C(=O)N([C@@H](C)CO)C[C@H]2C)cc1	4.9	5.5	23.3	50.8*	x
COc1ccc(S(=O)(=O)Nc2cccc3c2O[C@@H](CN(C)S(=O)(=O)c2c(C)noc2C)[C@H](C)CN([C@H](C)CO)C3=O)cc1	0.0	-0.9	-9.8	17.1	x
CCOc1ccc(-c2nc(C#N)c(N3CCN(Cc4ccccc4)CC3)o2)cc1	2.0	52.9*	-2.9	11.0	-0.1
COc1ccc(S(=O)(=O)N(C)C[C@@H]2Oc3ccc(NS(=O)(=O)c4cn(C)cn4)cc3CC(=O)N([C@H](C)CO)C[C@@H]2C)cc1	7.7	-1.5	-1.0	-8.4	x
C[C@@H]1CN([C@@H](C)CO)C(=O)c2cc(C3=CCCCC3)cnc2O[C@H]1CN(C)C(=O)c1cccnc1	-2.5	-4.8	-0.6	7.1	x
COc1ccc(NC(=O)Nc2ccc3c(c2)C(=O)N([C@H](C)CO)C[C@@H](C)[C@@H](CN(C)Cc2ccccc2)OCCCC[C@H](C)O3)cc1	5.8	-4.1	-0.1	50.9*	x
C[C@@H]1CCCCO[C@@H](CN(C)Cc2ccc3c(c2)OCO3)[C@H](C)CN([C@@H](C)CO)C(=O)c2cc(NS(=O)(=O)c3ccc(Cl)cc3)ccc2O1	2.2	3.4	1.1	29.5	x
COc1ccc(-c2nc(N3CCN(C)CC3)sc2-c2ccc(OC)cc2)cc1	2.2	33.6*	9.6	9.9	-7.9
COc1ccc(-c2cc3c(=O)n(CC(=O)Nc4cccc(Cl)c4)nc(C)n3n2)cc1	1.8	0.3	-0.5	0.0	23.9*
SMILES	S100A4 inh HTS	MLL AF4-AF9 inh	RAD54 inh	RAD52 inh	dFosB activator
O=C(N1CCOCC1)C1(S(=O)(=O)c2ccccc2)CC=CC1	-17.3	-5.2	-0.1	-3.8	-0.5
CO[C@@H]1CN(C)C(=O)c2ccc(NC(=O)c3ccccc3)cc2OC[C@H](C)N(CC2CC2)C[C@H]1C	11.0	-1.9	0.5	2.6	x
C#CCn1c(=NC(=O)c2ccccc2[N+](=O)[O-])sc2cc(S(C)(=O)=O)ccc21	x	x	x	x	33.4*
CCCCNC(=O)c1cc2c(-c3ccc(Cl)cc3)nn(C)c2s1	-1.7	-18.1	1.8	-3.1	-11.7
O=C(Nc1ccc(N2CCCC2)cc1)C(c1ccccc1)c1ccccc1	x	x	2.4	x	76.8*
COc1cccc(C(=O)NC2CCCN(C3Cc4ccccc4C3)C2)c1OC (stereo unspecified)	-1.4	26.1*	-1.2	-5.5	-2.1
